Here are results for five compounds from ChEMBL document CHEMBL1145100, “Structure-activity relationship of imidazo[1,2-a]pyridines as ligands for detecting beta-amyloid plaques in the brain” (J Med Chem, 2003).

Broadly, the Ki is a measure of affinity in units of concentration, obtained from inhibition or displacement. Lower therefore signals tighter binding.

The target of the assay is Amyloid-beta precursor protein (Homo sapiens, UniProt P05067). Briefly: Inhibition constant against [125I]-7 (TZDM) binding to Amyloid beta 1-40 aggregates. The gist of the method:
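Abeta40 peptide aggregated at 0.5 mg/mL in pH 7.4 buffer (10 mM sodium phosphate, 1 mM EDTA), 37 °C for 36-42 h with shaking. Competition in 1 mL of 40% EtOH: fibrils 10-50 nM final, radiotracer 0.05 nM, inhibitors 10^-5 to 10^-10 M. Nonspecific binding with 2 µM thioflavin-T. Incubated 3 h at room temperature, then GF/B filtration with 10% ethanol washes and gamma counting. Ki from nonlinear regression.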

Amyloid-beta precursor protein, sequence (P05067 whole entry): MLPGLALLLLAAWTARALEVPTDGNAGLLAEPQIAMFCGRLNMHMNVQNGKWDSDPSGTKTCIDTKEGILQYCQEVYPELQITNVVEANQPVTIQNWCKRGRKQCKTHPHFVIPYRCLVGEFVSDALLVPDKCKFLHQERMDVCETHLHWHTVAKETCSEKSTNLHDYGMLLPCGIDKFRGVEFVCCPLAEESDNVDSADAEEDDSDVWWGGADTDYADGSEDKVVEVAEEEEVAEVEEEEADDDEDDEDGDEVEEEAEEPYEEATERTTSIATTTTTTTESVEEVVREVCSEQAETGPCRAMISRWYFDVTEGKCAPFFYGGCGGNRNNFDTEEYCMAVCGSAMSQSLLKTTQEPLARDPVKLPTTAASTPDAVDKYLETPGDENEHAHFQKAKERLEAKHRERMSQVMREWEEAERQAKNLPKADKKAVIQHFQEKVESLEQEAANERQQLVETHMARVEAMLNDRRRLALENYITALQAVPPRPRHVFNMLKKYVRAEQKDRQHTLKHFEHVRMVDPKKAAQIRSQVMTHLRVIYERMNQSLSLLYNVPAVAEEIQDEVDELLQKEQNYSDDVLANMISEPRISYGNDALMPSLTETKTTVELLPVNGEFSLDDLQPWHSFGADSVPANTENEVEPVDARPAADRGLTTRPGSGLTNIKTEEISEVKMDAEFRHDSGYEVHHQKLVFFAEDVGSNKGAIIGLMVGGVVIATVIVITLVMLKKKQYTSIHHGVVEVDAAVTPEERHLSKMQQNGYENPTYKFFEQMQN

As for `CNc1ccc(-c2cn3cc(C)ccc3n2)cc1`, the inhibition constant Ki was > 2000 nM.

Compound `Cc1ccc2nc(-c3ccc(N(C)C)cc3)cn2c1` showed an inhibition constant Ki of 242 nM.

For `Cc1ccc2nc(-c3ccc(Br)cc3)cn2c1`, the affinity, expressed as Ki, was 638 nM.

`CN(C)c1ccc(-c2cn3cc(Br)ccc3n2)cc1` displayed a Ki of 10.3 nM.

Turning to `CNc1ccc(-c2cn3ccccc3n2)cc1`, the Ki is > 1000 nM.
